Assay outcomes: PubChem, several laboratories
HSV replic up: increases HSV replication in cells; HSV replication augmentation in cells, fold increase; maximum fold increase; actives 0.005% (n = 220,000); in the data active means maximum fold increase above about 1.5; inconclusive means no clear call, values can overlap the other calls; tested in PC3 cells
TNF death inh: TNF-alpha cell death inhibition in Jurkat FADD-/- cells | Jurkat FADD-/- TNF necroptosis rescue, ATP luminescence, 24 h; 0 = TNF only, 100 = no-TNF cells | activation (protection from cell death), % at 10 µM | actives 0.068% (n = 220,000) | AID 463075;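 active means activation, meaning protection from cell death, of at least 50% relative to plate controls; inactive means activation below 50%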;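 further: necroptosis triggered by 40 ng/mL TNF-alpha added together with compound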
Furin inh: blocks human furin protease activity; P09958; purified furin, fluorogenic substrate cleavage; inhibition, % at 20 µM or 30 µM; actives 0.061% (n = 220,000); in the data active means inhibition above about 25%
Target sequence (P09958 108-714 limits assumed): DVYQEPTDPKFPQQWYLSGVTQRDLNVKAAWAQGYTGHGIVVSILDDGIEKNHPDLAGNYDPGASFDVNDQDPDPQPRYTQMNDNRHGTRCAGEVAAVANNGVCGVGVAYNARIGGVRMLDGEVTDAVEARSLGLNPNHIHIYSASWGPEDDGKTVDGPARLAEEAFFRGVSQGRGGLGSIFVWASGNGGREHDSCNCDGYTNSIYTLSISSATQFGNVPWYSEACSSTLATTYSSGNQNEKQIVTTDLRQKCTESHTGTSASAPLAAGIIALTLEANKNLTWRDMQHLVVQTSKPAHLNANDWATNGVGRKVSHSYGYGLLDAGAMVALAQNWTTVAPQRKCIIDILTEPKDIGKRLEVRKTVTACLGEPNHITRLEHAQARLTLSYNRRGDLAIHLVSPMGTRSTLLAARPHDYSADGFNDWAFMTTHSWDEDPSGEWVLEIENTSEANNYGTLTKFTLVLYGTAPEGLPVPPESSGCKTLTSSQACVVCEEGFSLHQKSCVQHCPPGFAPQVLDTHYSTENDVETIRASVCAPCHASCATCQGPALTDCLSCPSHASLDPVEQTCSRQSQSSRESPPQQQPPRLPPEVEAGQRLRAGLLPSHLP
Autophagy mod: autophagy modulation, high-content screen. actives 0.98% (n = 190,000). AID 463193. calls only at 10 µM (by protocol). MEF GFP-LC3 puncta imaging; test concentration mostly 10 µM;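 active means percentage of spot-positive cells more than 3 SD above its plate mean, without a fluorescence outlier flag or 80% toxicity; inconclusive means no clear call, values can overlap the other calls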;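 further: spot-positive cell cutoff set from DMSO-treated cells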
zVAD death inh: L929 zVAD cell death inhibition. L929 zVAD necroptosis rescue, ATP luminescence, 24 h; with zVAD 60 µM. viability rescue, % at 10 µM. actives 0.38% (n = 220,000);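 active means activation, scaled between plate controls, above about 75%, limit read from the data; inactive means activation under that limit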;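 further: 0% = zVAD with DMSO and 100% = DMSO alone without zVAD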
Dynein cargo inh: dynein cargo transport inhibition; actives 0.47% (n = 220,000); AID 1381; z-score, hits read low; 3617.4 mouse cells, GR-EGFP nuclear translocation imaging; test concentration mostly 20 µM; stimulated with dexamethasone, 1 µM; stronger effect = lower value;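 active means plate z-score of nuclear minus cytoplasmic receptor signal below a set negative limit, without overly bright fluorescence or cell loss, cut at about -3.5 in these data, passing the limit was not always enough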;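 further: z-score of nuclear minus cytoplasmic ring GR-EGFP intensity difference per well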
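Also added: dexamethasone, 1.0 µM final. Medium: tet-free, stripped-serum medium. Detection: fixed, Hoechst-stained cells imaged at 10x for EGFP. Read-out: nuclear-to-cytoplasmic GR-EGFP distribution per well. Times: induction 48 h, compound 1 h, agonist 30 min.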
Dynein inh conf: dynein cargo transport inhibition, confirmation; shares compounds with Dynein cargo inh; 3617.4 GR-EGFP nuclear translocation imaging, dexamethasone-induced; calls only at 20 µM; actives 69% (n = 1,000); AID 463116;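 active means inhibition of receptor movement into the nucleus at or above a set limit in both runs, with normal cell brightness and cell count; inconclusive means limit reached in only one run, brightness and count normal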;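 further: dexamethasone at 1 µM final in well for 30 min; nuclear minus cytoplasmic GR-EGFP mean intensity difference in channel 2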
Starred values were filed as active, the others as inactive; i = inactive; ? = inconclusive; / = not tested or not shown; + = active, no number. A selection: hits, their analogues and other compounds. The true share with any hit is near 1.8%.

SMILES | HSV replic up | TNF death inh | Furin inh | Autophagy mod | zVAD death inh | Dynein cargo inh | Dynein inh conf
COc1ccccc1N1C(=O)NC(=O)/C(=C\c2cnn(-c3ccccc3)c2)C1=O | i | -0.6 | -3.2 | i | 0.6 | 0.855 | /
O=C(O)[C@H]1C[C@@H]1[C@H](NP(=O)(c1ccccc1)c1ccccc1)c1ccccc1 | i | 1.1 | -2.2 | i | 0.4 | 1.42 | /
CCOC(=O)c1c(-n2c(C)cc(C=C3C(=O)NC(=S)NC3=O)c2C)sc2c1CCCC2 | i | -12.4 | -20.4 | i | 0.1 | -4.56* | +
CCN(CC)c1ccc(/C=C/[N+](=O)[O-])cc1 | i | -1.7 | -19.1 | i | -0.2 | -4.24* | +
NP(=O)(OCC(F)(F)F)Oc1ccc(Cl)cc1 (configuration not stated) | i | 3.4 | -19.5 | i | -0.2 | -0.0682 | /
CC(=O)OC(C)(C)/C=C/C(=O)[C@](C)(O)[C@H]1[C@H](O)C[C@@]2(C)[C@@H]3CC=C4[C@H](C[C@H](O)C(=O)C4(C)C)[C@]3(C)C(=O)C[C@]12C | i | -12.4 | -16.3 | ? | 29.2 | -3.66* | ?
C#CC[N+]1(C)C2CCC1CC(O)C2 (configuration not stated) | i | -0.3 | -25.3 | i | 0.7 | -0.713 | /
COc1ccccc1N1C(=O)NC(=O)/C(=C/c2ccc([N+](=O)[O-])s2)C1=O | i | -21.4 | -13.3 | / | -1.1 | -5.79* | +
CCN(CC)c1ccc(CC2C(=O)N(C)C(=O)N(C)C2=O)cc1 | / | 0.9 | -12.7 | i | 0.2 | -1.31 | /
C=CCn1c(=O)c(C=Nc2c(OC)cccc2[N+](=O)[O-])c(O)n(CCCC)c1=O | i | -8.8 | -15.8 | i | / | -0.0368 | /
CC(C)n1c(O)c(C2c3cc(Cl)ccc3Oc3[nH]c(=O)n(C(C)C)c(=O)c32)c(=O)[nH]c1=O (configuration not stated) | i | 24.4 | -12.8 | / | 61.1 | -5.32* | +
O=C1CN=C(c2ccc[nH]2)c2cc(Cl)ccc2N1 | i | -5.1 | -8.0 | / | -0.9 | 0.284 | /
CCc1cccc(C)c1NC(=S)N1CC2CC(C1)c1cccc(=O)n1C2 (configuration not stated) | i | 0.3 | -12.7 | i | 0.2 | 0.0724 | /
